Screens: PubChem, several laboratories
Shown are actives, neighbours in structure and some others; about 3.1% of the full set was active somewhere.
Calb FLC = C. albicans growth modulation with fluconazole; C. albicans CaCi-2 (fluconazole-resistant clinical isolate) + fluconazole, Alamar Blue growth, 48 h; growth inhibition, % (concentration not given with the values); 300,000 tested, 0.57% active; AID 1979;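 active = growth inhibition above about 58% in most replicates, limit read from the data, passing the limit was not always enough; inconclusive = exactly half the replicates above a set limit; inactive = most replicates below a set limit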;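 also: all wells also contain fluconazole at 8 µg/ml as a sub-toxic cotreatment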
T cruzi inh = T. cruzi replication inhibition; T. cruzi beta-gal in NIH3T3, luminescence, 90 h; inhibition, % (test concentration not listed); 300,000 tested, 1.4% active;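 active = mean inhibition across valid replicates above about 55%, limit read from the data; inconclusive = mean below that limit but half or more replicates reach it; inactive = mean below it, under half of replicates reach it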;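 also: signal also drops with host cell toxicity which is not excluded here; higher percent means less beta-gal luminescence so fewer parasites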
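Assay system: NIH/3T3 host cells with β-galactosidase reporter T. cruzi; input: 5,000 host fibroblasts per well; compound: single 50 nL compound addition per well in DMSO; timing: ≥90 h infection period, 3 h prior cell attachment; measured by: GalScreen β-gal luminescence, detergent lysis, 60 min; evaluation: percent inhibition of parasite-derived β-gal signal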
CSC inhib = cancer stem cell inhibition | 300,000 tested, 1.1% active | cancer stem cell-like cells viability, luminescence | inhibition, % at 7.5 µM; in the data active = inhibition above about 75%; inconclusive = no clear call, values can overlap the other calls; tested in HMLE shEcad cells
TAG inh = triacylglycerol accumulation inhibition | H9c2 cells, Nile Red lipid (TAG) fluorescence; cells loaded with 200 µM oleic acid | inhibition, % at 12.5 µM | 230,000 tested, 0.66% active;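 active = pattern-corrected inhibition of lipid staining of at least 50% with the nuclear-stain viability signal not falling by more than 50%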
Beta apoptosis = blocks beta cell apoptosis | 300,000 tested, 0.8% active | protection from apoptosis, % (no concentration beside the values) | INS-1E cytokine-induced death, ATP luminescence, 48 h; percent of positive-control rescue, neutral wells zero;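 active = Every replicate reaches about 75%, or at least half do and their mean reaches it too, limit read from the data; inconclusive = At least half of replicates reach the limit but their mean does not; inactive = Under half of replicates reach the limit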;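 also: higher means more ATP so stronger rescue from cytokine killing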
Bfl-1 A1 inh = inhibitors of the anti-apoptotic protein A1, read as caspase activation | MEF A1-2A-BIM cells, Caspase-Glo 3/7 luminescence, 3 h; percent of clofoctol response, vehicle zero | caspase activation, % (test concentration not listed) | 330,000 tested, 0.066% active | AID 2462;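 active = over half of replicate activation scores above 10%, or exactly half above 10 with the replicate mean above 10; inconclusive = replicate mean below 10 yet half the replicates above 10; inactive = over half of replicates below 10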
Numbers stand for hits; . = inactive; ? = inconclusive; / = no result given.

SMILES	Calb FLC	T cruzi inh	CSC inhib	TAG inh	Beta apoptosis	Bfl-1 A1 inh
CCN(CC)CCN(C(=O)c1ccc2c(c1)OCCO2)c1nc2ccc(C)cc2s1	.	68.6	.	.	.	.
CCCCn1c(=S)[nH]c2ccc(N3CCOCC3)cc2c1=O	.	.	/	/	/	.
O=c1cc(CSc2ccc(Cl)cc2)nc(-c2ccccn2)[nH]1	111.7	59.4	93.5	/	79.7	.
O=C(NN(c1ccccc1)c1ccccc1)c1ccc([N+](=O)[O-])o1	?	64	.	.	.	.
CCN(c1ccccc1)S(=O)(=O)c1cccc(C(=O)Nc2cccc(C)n2)c1	/	/	/	.	/	/
COc1ccccc1C1NC=C([N+](=O)[O-])C=C1[N+](=O)[O-] (stereo unspecified)	.	77.5	/	.	.	.
CC(=O)c1ccc(NC(=O)C(C)O/N=C(\N)c2ccccc2)cc1 (stereo unspecified)	/	/	.	.	.	.
Oc1cccc2ccc(Nc3ccccn3)nc12	103	62	104	.	106	.
CCOc1cc(CNCCc2ccc(S(N)(=O)=O)cc2)ccc1OCc1ccccc1	.	.	.	/	.	.
Nc1nc(-c2ccccc2)cc(-c2ccccc2O)n1	.	.	.	/	.	.
CCCC(=O)NC(c1ccc(C(C)C)cc1)c1ccc2cccnc2c1O (stereo unspecified)	89	57	99	/	/	.
O=C(COC(=O)c1ccccc1C(=O)c1ccc(Cl)c([N+](=O)[O-])c1)NC1CC1	.	63	.	.	.	.
C=CCNCC(=O)N1N=C(c2ccc3ccccc3c2)CC1c1ccc(OC)cc1 (stereo unspecified)	.	.	.	.	.	.
COCCCn1c(=N)c(C(=O)NCc2ccc3c(c2)OCO3)cc2c(=O)n3cccc(C)c3nc21	/	/	/	.	/	/
COc1cc(/C=C2/C(=O)NN(c3ccc(Cl)cc3)C2=O)cc(OC)c1O	90	.	.	/	.	.
COc1ccc2cc(C)c3nnc(SCC(=O)Nc4nc(-c5ccc(F)cc5)cs4)n3c2c1	.	.	.	/	.	16
Cc1c(C)n(Cc2ccccc2)c2ccc(C(=O)NCCN3CCOCC3)cc12	.	.	.	/	.	.
COc1ccc(/C=N/NS(=O)(=O)c2ccc(F)cc2)cc1COc1cc(F)ccc1[N+](=O)[O-]	.	59	.	.	.	.
COC(=O)c1ccc(COC(=O)CCNS(=O)(=O)c2ccc(C)c(C)c2)cc1	/	/	/	.	/	/
C[C@@H]1CN([C@H](C)CO)S(=O)(=O)c2ccc(C#Cc3ccccc3F)cc2O[C@H]1CN(C)C(=O)c1ccc2c(c1)OCO2	/	/	/	.	/	/
CC(C)[C@H](NC(=O)c1ccccc1Cl)C(=O)Nc1nc(-c2ccccn2)cs1	.	66	.	.	.	.
CCc1nnc(NC(=O)CN2C(=O)CCC2=O)s1	.	.	/	/	.	.
OC(COc1ccc(F)cc1Cl)CN1CCC(Cc2ccccc2)CC1 (stereo unspecified)	.	63	.	/	.	.
CC(Oc1ccc(Br)cc1)C(=O)Nc1nc(-c2ccccn2)cs1 (stereo unspecified)	.	69	89	.	/	.
CC(C)(C)c1ccc(S(=O)(=O)NC(=O)C2(C)CCN2C(=O)C2CCCCC2)cc1 (stereo unspecified)	/	/	/	.	/	/
SMILES	Calb FLC	T cruzi inh	CSC inhib	TAG inh	Beta apoptosis	Bfl-1 A1 inh
CCCCOCCCNc1ncnc2c1[nH]c1ccccc12	.	.	.	/	114	.
C[C@@H](C(=O)NC1CCN(Cc2ccccc2)CC1)N1C(=O)N2CCc3c([nH]c4ccccc34)[C@@]2(C)C1=O	.	59	.	/	.	.
C=CCOc1ccc(C2C(C(=O)c3cccs3)=C(O)C(=O)N2c2nnc(C)s2)cc1 (stereo unspecified)	.	.	/	.	.	.
Cc1csc(NC(=O)c2ccc(COc3ccccc3)o2)n1	.	.	79	/	.	.
Cc1cccc(N2CCN(C(=O)c3cc4n(n3)C(C(F)(F)F)CC(c3ccco3)N4)CC2)c1C (stereo unspecified)	.	.	84	/	.	.
COc1ccc(OC)c(-c2csc(NC(=O)COC(=O)c3ccc(NC(=O)CC#N)cc3)n2)c1	/	/	.	.	.	.
Cc1noc(C)c1CSCC(=O)N(C)CC(=O)Nc1ccc(Cl)c(C(F)(F)F)c1	.	.	.	.	.	.
O=C(Nc1ccc(F)cc1)c1nc[nH]c1C(=O)Nc1ccc([N+](=O)[O-])cc1	/	.	.	.	.	.
CC(=O)c1cccc(NC(=O)/C(=C/c2ccncc2)NC(=O)c2ccccc2)c1	.	.	/	/	.	.
Cc1ccc(C(=O)NCCc2nnc3ccc(SCC(=O)Nc4ccccc4F)nn23)cc1	.	.	.	.	.	.
O=C(NCc1cccs1)c1cc(-c2ccncc2)nc2ccc(Br)cc12	.	54.8	.	/	.	.
Cc1ccc(Cl)cc1N1CCN(C(=O)c2ccc(CN3CCOCC3)cc2)CC1	.	56	.	/	.	.
CCN1CCN(CCCNC(=O)c2ccc(/C=C3/Sc4ccccc4N(Cc4ccccc4F)C3=O)cc2)CC1	.	57	104	.	.	.
O=C(CSc1ncnc2nc[nH]c12)Nc1nnc(SCc2ccc(Cl)c(Cl)c2)s1	?	.	93	.	.	.
CCOC(=O)c1cc([N+](=O)[O-])c([N+](=O)[O-])cc1NC(C)=O	106.4	.	.	/	.	.
COc1ccc(CN2CCCC(CO)(Cc3cccc(Cl)c3)C2)cc1OC (stereo unspecified)	.	55	.	/	.	.
Cc1ccc(-c2nc3cccnc3s2)cc1NS(=O)(=O)c1ccc2c(c1)OCCO2	.	.	77.2	.	.	.
Cc1ccc(NC(=O)c2ccc3c(=O)n4c(nc3c2)CCC4)cc1S(=O)(=O)N(C)C	/	/	/	.	/	/
CCc1ccccc1N(C)S(=O)(=O)c1cc(-c2cc(C)no2)ccc1OC	.	.	.	/	.	.
O=C(NC1CCCCC1)c1ccc(S(=O)(=O)NCc2ccco2)cc1	.	.	.	/	.	.
CCCCNc1c(-c2ccc(SC(C)CC)cc2)nc2cnccn12 (stereo unspecified)	/	/	107	.	.	.
CC(NC(=O)c1cccc(Cn2cc([N+](=O)[O-])cn2)c1)c1ccc(C(C)(C)C)cc1 (stereo unspecified)	.	55.0	.	/	.	.
O=C(c1cccc(N2CCCC2=O)c1)N1CCN(c2cccc(Cl)c2)CC1	.	.	.	/	.	.
CCc1noc(C)c1C(=O)NNC(=O)COc1ccc(C)cc1	/	.	.	.	.	.
Cc1n[nH]c(C)c1CCNCc1ccc(OCC(O)CN2CCCCC2)cc1 (stereo unspecified)	71	.	.	.	.	.
Cc1cc(C)c(N=Cc2c(O)c3ccccc3oc2=O)c(C)c1	.	.	.	.	/	.
